Screening results as filed in PubChem.
HNF4A DNA FP: change in binding of human HNF4 alpha to DNA. P41235. HNF4a-FITC DNA binding, fluorescence polarization, 1 h. activity change, % at 10 µM. hit rate 0.3% among 360,000. AID 1224865; in the data active = activity change above about 30%, passing the limit was not always enough
TPT1 inhibitor: blocks Candida albicans tRNA 2'-phosphotransferase; recombinant caTPT1, FP RNA substrate dephosphorylation; inhibition, % at 5 µM; hit rate 0.81% among 300,000; AID 1962;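 active = inhibition above the mean of all tested compounds plus 3 SD, set per screening campaign, cut at about 24% in these data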;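 note: plate controls were DMSO alone for no effect and ferristatin control at 100 nM for full effect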
CSN inh: CSN deneddylation inhibition. hit rate 0.38% among 360,000. Purified CSN, SCF-Nedd8-OG deneddylation, fluorescence polarization. inhibition, % at 12.5 µM;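 active = pattern-corrected inhibition above about 35%, with an unprinted fluorescence ratio check between 0.5 and 1.5, limit read from the data, passing the limit was not always enough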;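 note: 0% = enzyme with substrate and 100% = substrate without enzyme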
Target sequence (Q92905 whole entry, looked up, one chain of several): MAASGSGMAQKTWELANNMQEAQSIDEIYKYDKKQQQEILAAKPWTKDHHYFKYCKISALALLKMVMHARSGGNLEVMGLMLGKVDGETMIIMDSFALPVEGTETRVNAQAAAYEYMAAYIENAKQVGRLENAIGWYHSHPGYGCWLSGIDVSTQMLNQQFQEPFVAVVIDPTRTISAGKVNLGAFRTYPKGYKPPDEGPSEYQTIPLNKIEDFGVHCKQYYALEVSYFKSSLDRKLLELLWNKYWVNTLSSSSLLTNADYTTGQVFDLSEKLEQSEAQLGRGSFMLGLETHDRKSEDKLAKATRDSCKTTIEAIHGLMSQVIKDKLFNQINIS
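Assay system: Purified human Csn5 enzyme expressed in HEK293T cells | Amount: Enzyme 0.24 nM | Measured by: Fluorescence polarization readout | Medium: Tris/NaCl/DTT buffer, pH 7.5 | Compound dosing: One concentration, 12.5 µM, 0.25% DMSO | Times: 90 min incubation of compound, enzyme and substrate at room temperature | Control set: no-enzyme wells high, enzyme-with-substrate wells low | Read-out: % inhibition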
Rpn11 inh: blocks the human proteasome subunit Rpn11; O00487; human 26S proteasome, Ub4-pepOG fluorescence polarization; 20S core pre-blocked with epoxomicin; inhibition, % at 20 µM; hit rate 0.59% among 360,000;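 active = inhibition at 20 µM, scaled to each plate's controls, above about 33%, limit read from the data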
Target sequence (O00487 whole entry, looked up): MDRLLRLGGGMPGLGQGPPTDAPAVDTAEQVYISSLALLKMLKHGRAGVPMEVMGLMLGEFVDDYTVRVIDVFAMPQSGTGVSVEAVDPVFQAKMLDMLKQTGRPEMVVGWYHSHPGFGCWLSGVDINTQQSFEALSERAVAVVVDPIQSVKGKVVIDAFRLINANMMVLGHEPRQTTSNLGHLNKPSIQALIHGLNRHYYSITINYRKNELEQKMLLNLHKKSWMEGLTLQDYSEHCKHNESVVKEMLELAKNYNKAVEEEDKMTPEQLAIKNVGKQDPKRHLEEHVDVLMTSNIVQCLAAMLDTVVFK
An asterisk follows results filed as active; . = no result given. Sampled rows, rich in hits. Any-hit rate of the full collection: about 1.5%.

SMILES	HNF4A DNA FP	TPT1 inhibitor	CSN inh	Rpn11 inh
Cc1c(Cl)cccc1NC(=O)CCC(=O)NNC(=O)c1ccco1	-0.4	-1.0	0.8	0.3
CCOC(=O)N1CCN(CC(=O)Nc2nc3ccccc3s2)CC1	-6.5	2.0	0.2	-7.9
CN[C@H](C)C(=O)NC[C@H]1O[C@@H](n2cnc3c(N)ncnc32)[C@H](O)[C@@H]1O	-6.8	.	-4.0	-0.9
COc1ccc(NC(=O)CCc2nnc3ccc(NCc4ccc5c(c4)OCO5)nn23)cc1	3.4	-6.1	35.8*	20.2
Cc1ccc(S(=O)(=O)N2CCOCC2)cc1C(=O)OCC(=O)NC1CC1	0.9	.	60.1*	1.7
CCc1ccc(C(C(=O)NC2CCCC2)N(Cc2cccnc2)C(=O)c2csnn2)cc1 (centres undefined)	-0.8	2.5	-0.5	-3.8
O=C(O)CCCN1C(=O)/C(=C\c2ccccc2OCc2ccccc2)SC1=S	50.9*	-2.5	3.7	-0.1
Cc1ccccc1-n1c(SCC(=O)NC2CC2)nc2ccccc2c1=O	-2.1	.	-0.4	3.0
CCOC(=O)CSc1nnc(CSc2nc3sc4c(c3c(=O)[nH]2)CCCC4)n1-c1ccccc1	34.0*	-2.0	-9.6	26.1
CN1C(=O)/C(=C/c2coc3ccc(O)cc3c2=O)SC1=S	16.4	23.9	8.7	23.8
CC(=O)OCCc1c2ccccc2c(CCCN(C)C)c2ccccc12	131.7*	-2.5	70.6*	11.4
Cc1cccc(NC(=O)CN(C)C(=O)Cc2ccc(-c3ccccc3)cc2)c1C	3.2	.	-0.3	2.1
CC1(C)CC(=O)C2=C(C1)OC(=O)CC2c1cccs1 (centres undefined)	-3.0	-2.1	7.9	5.4
CC1CCN(CCCNC(=O)c2coc3nc4ccccc4nc23)CC1	-1.0	6.6	-8.7	1.7
Cc1cc(C(=O)Nc2cccc3c2O[C@@H](CN(C)S(C)(=O)=O)[C@H](C)CN([C@@H](C)CO)C3=O)n(C)n1	1.0	.	-1.1	-3.7
Cc1ccc(C)c(N/C=C(\C#N)c2nc3ccccc3o2)c1	3.5	0.4	4.2	8.8
CC(C)(C)CNC(=O)c1cccc2c1C(=O)c1ccc(N3CCCC3)cc1S2(=O)=O	88.0	.	42.2*	.
CC(C)CN(C(=O)CN1CCN(c2ccccc2F)CC1)c1c(N)n(CC(C)C)c(=O)[nH]c1=O	-1.4	-1.0	-10.4	-5.5
O=C(COC(=O)Cc1c(F)cccc1Cl)NNC(=O)c1ccccc1	1.6	.	-2.0	1.1
Cc1cc(C(=O)O)ccc1-c1ccc(/C=C2\SC(=O)N(CC(=O)Nc3ccc4c(c3)OCO4)C2=O)o1	36.4*	.	31.3	17.6
Cc1ccc2[nH]c(=O)c3cc(C(=O)NCCC(C)C)sc3c2c1	-1.3	.	-2.6	3.6
Cc1cccc(C)c1NC(=O)C1(C)CSCC(=O)N1Cc1ccco1 (centres undefined)	39.7*	.	94.2*	.
N#Cc1c(-c2ccccc2)cc(C2CC2)nc1N	7.1	-1.7	-2.9	-5.8
O=C(Cc1nc2ccccc2[nH]c1=O)c1ccccc1	38.3*	.	-3.0	-75.7
O=C(C=Cc1ccccc1Cl)c1ccccc1	6.1	.	13.6	-5.4
SMILES	HNF4A DNA FP	TPT1 inhibitor	CSN inh	Rpn11 inh
COc1cc(NC(=O)COC(=O)Cc2ccsc2)cc(OC)c1	0.1	.	1.5	-4.3
Cc1ccc2c(C)c(C(=O)Nc3cccnc3)oc2c1C	2.0	.	3.1	-3.4
c1ccc(CCNc2nc(-c3ccccn3)nc3ccccc23)cc1	-2.2	0.3	-1.7	13.5
Cc1[nH]c(C)c(S(=O)(=O)NCCc2ccc(S(N)(=O)=O)cc2)c1C(=O)N1CCCC1	-0.8	-0.5	-0.1	5.7
Fc1cccc(CCN2CCNC[C@@H]2Cc2ccccc2)c1	2.5	0.1	38.2*	-4.9
O=C1c2nc3cc(-c4ccco4)[nH]n3c(=O)c2CN1C1CCCCC1	-6.5	1.9	45.6*	-1.4
CCCCn1c(O)c(N=Nc2ccccc2O)c2ccccc21	83.5*	.	13.2	.
COCCC(=O)N1CCC(Oc2ccc(C(=O)N3CCCCC3CCO)cc2)CC1 (centres undefined)	-1.4	1.5	5.2	1.8
O=c1oc(/C=C/c2ccccc2)nc2sc3c(c12)CCC3	47.3*	2.3	3.5	.
CC(NC(=O)/C(C#N)=C1\N=C(NC(=O)c2cccs2)c2ccccc21)c1ccccc1 (centres undefined)	54.9*	8.7	15.2	16.0
C#CCOCCOCCOCCNc1nc(N2CCN(C(=O)CCCCCCCCCCNC(=O)[C@H](CCCCN)n3cc(C)nn3)CC2)nc(N2CCN(C(=O)CCCCCCCCCCNC(=O)[C@@H]([C@H](C)CC)n3cc(CCCCCN)nn3)CC2)n1	165.2	-2.8	111.2*	66.8*
Cc1cccc2cc(/C=C3\N=C(c4ccccc4)OC3=O)c(N3CCOCC3)nc12	6.4	4.8	10.9	40.2*
Cc1cc(C)n2nc(NCc3ccccc3)nc2n1	-3.0	1.0	5.2	-3.9
CN(C)CCNc1ccc(CO)c2sc3ccc(O)cc3c(=O)c12	35.6*	.	5.5	39.1
COc1ccc(N(C(=O)c2snc(C(N)=O)c2N)C(C(=O)NC2CCCCC2)c2ccc(C)o2)cc1 (centres undefined)	0.3	-1.0	0.8	-3.0
COC(=O)c1c(NC(=O)CCS(=O)(=O)c2ccccc2)sc2c1CCN(C)C2	14.1	2.8	-1.2	15.2
Cc1cn2c(N)c(C=C3C=C(Cl)C(=O)C(Cl)=C3)c(=O)nc2s1	107.8*	.	62.4	.
C#CCCC(=O)c1ccccc1/C=[N+](\[O-])c1ccccc1	0.5	.	12.9	64.2*
O=C(NC(=S)Nc1ccc(Br)cn1)c1cncc(Br)c1	0.6	0.3	-6.5	10.7
C#CCOCCOCCOCCNc1nc(N2CCN(C(=O)CCCCCCCCCCNC(=O)[C@H]([C@@H](C)CC)n3cc(CCCCCN)nn3)CC2)nc(N2CCN(C(=O)CCCCCCCCCCNC(=O)[C@@H]([C@H](C)O)n3cc(C)nn3)CC2)n1	14.8	-6.5	16.6	45.4*
Cc1c(C)n2c(SCC(=O)NCc3ccc4c(c3)OCO4)nnc2[nH]c1=O	0.4	2.1	51.6*	-0.4
O=C(O)c1cccc(N/N=C/c2sc(N3CCOCC3)nc2-c2ccccc2)c1	-1.0	5.8	-6.0	-2.7
C#CC(=O)CC1(CN(Cc2ccccc2)C(=O)OC(C)(C)C)CCCCC1	13.1	.	13.0	40.5*
Nc1c(C(=O)Nc2ccccc2)sc2nc(-c3ccco3)ccc12	12.6	18.3	29.0	21.1
Cc1[nH]c(=O)[nH]c(=O)c1CSCC(=O)OCC(=O)Nc1ccccn1	-5.3	-0.7	93.5*	-11.3
SMILES	HNF4A DNA FP	TPT1 inhibitor	CSN inh	Rpn11 inh
COCCNC(=O)c1sc2ncn(CC(=O)N3CCCCC3)c(=O)c2c1C	64.5*	-6.5	1.0	-2.4
NC(=S)c1cc2cc(Br)ccc2oc1=O	1.0	-4.4	-7.1	-0.3
O=[N+]([O-])c1ccc(N/N=C/c2sc(N3CCOCC3)nc2-c2ccccc2)c(S(=O)(=O)Nc2ccc(Cl)cc2)c1	59.0*	.	34.6	35.0
O=C(O)C(=O)/C(=C\c1ccccc1)c1ccc2ccccc2n1	2.5	29.6*	2.3	8.7
CC(C)(C)OC(=O)N1CCC(C(=O)Nc2cccc(C(=O)NCc3ccccc3)c2)CC1	-3.8	.	4.0	0.6
N#CCSc1ncnc2sc3c(c12)CCC3	8.9	12.5	38.0*	5.0
